Laboratory results from paper PMC2597579 (Neuroscience letters, 2008).
Read-outs that look alike come from different tables or passages of the source.

How the values were obtained:
[1] = target: T1, α1β2γ2s GABAA receptor (rat subunits expressed in Xenopus laevis oocytes) (Rattus norvegicus, UniProt P18508+P62813+P63138); format: cell-based
GABAA receptor = conditions: cited from earlier work
[2] = target: T1, α1β2γ2s GABAA receptor (rat subunits expressed in Xenopus laevis oocytes); format: cell-based; remark: listed apart in the source
Summary of the method: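 Rat α1, β2, γ2S cRNAs injected 1:1:1 into defolliculated stage IV–V Xenopus laevis oocytes, kept 2–3 days at 18°C. Two-electrode voltage clamp at −60 mV, room temperature, Ca-free frog Ringer's pH 7.5. […] Percent change from control peak; t-test.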

GABAA receptors = conditions: ref Wan et al. [39], cited from earlier work
α4β3γ1 GABAA receptor = conditions: insulin, α4β3γ1 isoform; ref [40]; cited from earlier work

T1 sequence (P62813 28-455): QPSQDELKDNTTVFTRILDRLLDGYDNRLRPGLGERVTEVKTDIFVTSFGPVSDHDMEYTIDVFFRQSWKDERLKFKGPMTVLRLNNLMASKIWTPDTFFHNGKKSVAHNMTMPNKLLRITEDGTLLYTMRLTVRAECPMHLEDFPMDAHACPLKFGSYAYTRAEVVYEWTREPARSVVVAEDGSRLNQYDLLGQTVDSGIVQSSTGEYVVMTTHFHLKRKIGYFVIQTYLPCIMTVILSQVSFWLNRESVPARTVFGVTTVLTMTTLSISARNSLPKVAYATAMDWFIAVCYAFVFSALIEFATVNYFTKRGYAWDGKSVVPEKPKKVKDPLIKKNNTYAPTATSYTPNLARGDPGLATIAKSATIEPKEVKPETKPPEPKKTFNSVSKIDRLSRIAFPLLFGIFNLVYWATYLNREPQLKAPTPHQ
T1 sequence (P63138 26-474): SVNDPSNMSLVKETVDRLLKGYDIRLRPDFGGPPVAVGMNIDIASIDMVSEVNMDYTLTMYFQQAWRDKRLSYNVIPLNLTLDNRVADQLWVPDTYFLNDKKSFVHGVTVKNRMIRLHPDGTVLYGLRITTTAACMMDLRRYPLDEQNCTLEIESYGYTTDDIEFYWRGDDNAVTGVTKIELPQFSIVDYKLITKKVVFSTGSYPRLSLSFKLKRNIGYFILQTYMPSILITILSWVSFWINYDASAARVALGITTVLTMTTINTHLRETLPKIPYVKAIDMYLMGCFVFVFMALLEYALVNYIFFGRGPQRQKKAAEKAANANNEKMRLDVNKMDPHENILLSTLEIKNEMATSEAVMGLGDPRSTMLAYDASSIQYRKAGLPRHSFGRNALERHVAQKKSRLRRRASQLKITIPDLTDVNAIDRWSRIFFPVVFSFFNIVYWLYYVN
T1 sequence (P18508 39-466): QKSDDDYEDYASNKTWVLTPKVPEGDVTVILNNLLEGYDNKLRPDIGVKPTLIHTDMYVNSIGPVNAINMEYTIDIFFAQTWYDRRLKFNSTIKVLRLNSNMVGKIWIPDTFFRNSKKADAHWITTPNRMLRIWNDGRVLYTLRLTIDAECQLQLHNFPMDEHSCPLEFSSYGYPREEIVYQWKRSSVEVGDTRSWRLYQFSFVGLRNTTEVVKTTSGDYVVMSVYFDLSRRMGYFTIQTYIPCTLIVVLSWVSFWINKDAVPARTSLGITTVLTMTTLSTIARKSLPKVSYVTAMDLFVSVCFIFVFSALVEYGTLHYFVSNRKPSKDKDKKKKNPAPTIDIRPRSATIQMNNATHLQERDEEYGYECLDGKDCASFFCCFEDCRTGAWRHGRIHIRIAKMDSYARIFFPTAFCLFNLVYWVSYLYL

NCCCC(=O)O [GABA, γ-aminobutyric acid, reference compound]
approximate EC30 of GABA ([1]; concentration used for insulin dose response): ~1 µM

CN1CCc2cc3c(cc2[C@H]1[C@@H]1OC(=O)c2c1ccc1c2OCO1)OCO3 [bicuculline]
type of GABAA antagonism (GABAA receptor; rightward shift in GABA EC50, no significant effect on maximal current, ref [2]): typical competitive inhibitor

c1ccc2c(c1)Cc1ccccc1-n1c-2nnc1N1CCNCC1 [pitrazepin]
type of GABAA antagonism (GABAA receptor; similar effects and shifts in GABA dose response curves, ref [14]): competitive inhibitors of the GABAA receptor

COc1c(O[C@@H]2O[C@H](CO)[C@@H](O)[C@H](O)[C@H]2O)cc2c(c1OC)-c1ccc(SC)c(=O)cc1[C@@H](NC(C)=O)CC2 [thiocolchicoside]
type of GABAA antagonism (GABAA receptor; similar effects and shifts in GABA dose response curves, ref [11]): competitive inhibitors of the GABAA receptor

insulin: pancreatic peptide hormone; bovine form (cat I-5500) from Sigma, dissolved in 0.1% acetic acid
effect of insulin on GABA induced current ([2]; 1 nM insulin + 1 µM GABA): inhibits currents elicited by 1 µM GABA | reversibility of the inhibitory effect of insulin ([2]; 1 nM insulin, then 1 µM GABA only): reversible | saturating insulin concentration ([2]; 100 nM insulin): at or near saturating | effect of insulin on GABA induced current ([2]; 100 nM insulin + 1 µM GABA): inhibits currents elicited by 1 µM GABA | effect of insulin on GABA induced current ([2]; 100 nM insulin + 100 µM GABA): no significant effect | percent change in GABA induced current ([2]; 100 nM insulin co-applied with 100 µM GABA (near saturating), not significant): −0.33 ± 2.0% | inhibition of GABA induced current ([2]; insulin co-applied with low (EC30–50) concentrations of GABA): about 38% | affinity of insulin for the GABA receptor ([2]; stated in discussion, from insulin dose response): nanomolar affinity for the GABA receptor | maximal current with insulin, % of maximal ([1]; 100 nM insulin, GABA dose response 0.1 µM to 1 mM): 99 ± 13% | incubation time required for potentiating effect (GABAA receptors; 500 nM insulin): at least 10 minutes | insulin concentration required for potentiating effect (GABAA receptors; incubation at least 10 minutes): 500 nM | type of inhibition (α4β3γ1 GABAA receptor): mixed type inhibition
